# Measured values taken from ChEMBL document CHEMBL1139844, “Synthesis and antimalarial activity of side chain modified 4-aminoquinoline derivatives” (J Med Chem, 2007).
# How the values were obtained:
# [1] = system: Plasmodium falciparum; test: Antiplasmodial activity against Plasmodium falciparum NF54; assay type: functional, organism-based
# [2] = Inhibition of beta-hematin polymerization; design: species or system Plasmodium falciparum
# [3] = system: Mus musculus; test: Mean survival time of Swiss mice (Mus musculus) infected with Plasmodium yoelii N67 at 30 mg/kg, intraperitoneally; assay type: functional; conditions: route intraperitoneal
# In short: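 Swiss mice infected with P. yoelii N-67; test compounds at 30 mg/kg given intraperitoneally once daily on four consecutive days; saline-treated mice as controls. Mice followed for 28 days; mean survival time (± SE) counted only for mice dying within that period, with survivors beyond 28 days excluded.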
# [4] = system: Plasmodium yoelii; test: Antimalarial activity against Plasmodium yoelii N67 infected in Swiss mice (Mus musculus) at 30 mg/kg, intraperitoneally; assay type: functional; conditions: route intraperitoneal
# In short: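 Swiss mice infected with P. yoelii N-67, dosed ip at 30 mg/kg once daily for four consecutive days; saline-treated controls. Parasitaemia on day 4 gives % suppression = [(C − T)/C] × 100 (C, T = control, treated parasitaemia). Mean survival time counted only for mice dying within the 28-day observation period; survivors beyond 28 days excluded.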
Structure (SMILES),IC50 [1],MIC [1],IC50 [2],MST [3],Activity [4]
O=C1c2ccccc2SC(c2c(Cl)cccc2Cl)N1CCNc1ccnc2cc(Cl)ccc12 (stereo not given),0.291 µM,5.88 µM,0.49 equivalents,,
O=C1c2ccccc2SC(c2c(Cl)cccc2Cl)N1CCCCNc1ccnc2cc(Cl)ccc12 (stereo not given),3.07 µM,13.8 µM,0.97 equivalents,,
O=C1CCSC(c2c(Cl)cccc2Cl)N1CCCCNc1ccnc2cc(Cl)ccc12 (stereo not given),7.15 µM,15.2 µM,0.58 equivalents,,
O=C1c2ccccc2SC(c2ccc(Cl)cc2)N1CCNc1ccnc2cc(Cl)ccc12 (stereo not given),0.013 µM,0.26 µM,0.24 equivalents,15.2 days,81%
O=C1c2ccccc2SCN1CCNc1ccnc2cc(Cl)ccc12,0.065 µM,0.68 µM,0.94 equivalents,11.4 days,48.33%
O=C1CCSC(c2ccc(Cl)cc2)N1CCCCNc1ccnc2cc(Cl)ccc12 (stereo not given),0.271 µM,0.54 µM,0.76 equivalents,13.8 days,62.32%
O=C1CSC(c2c(Cl)cccc2Cl)N1CCCNc1ccnc2cc(Cl)ccc12 (stereo not given),0.138 µM,0.27 µM,0.39 equivalents,10.6 days,40.08%
CC1SCN(CCNc2ccnc3cc(Cl)ccc23)C1=O (stereo not given),1.68 µM,3.11 µM,1.05 equivalents,,
O=C1c2ccccc2SCN1CCCNc1ccnc2cc(Cl)ccc12,0.429 µM,1.3 µM,0.78 equivalents,,
O=C1CCSC(c2ccc(Cl)cc2)N1CCNc1ccnc2cc(Cl)ccc12 (stereo not given),4.07 µM,4.62 µM,0.47 equivalents,,
O=C1CCSCN1CCCNc1ccnc2cc(Cl)ccc12,1.81 µM,2.48 µM,0.96 equivalents,,
O=C1c2ccccc2SC(c2ccc(Cl)cc2)N1CCCCNc1ccnc2cc(Cl)ccc12 (stereo not given),1.27 µM,2.17 µM,0.95 equivalents,,
O=C1CSC(c2c(Cl)cccc2Cl)N1CCNc1ccnc2cc(Cl)ccc12 (stereo not given),0.039 µM,0.55 µM,0.46 equivalents,14.6 days,76.08%
O=C1CSC(c2c(Cl)cccc2Cl)N1CCCCNc1ccnc2cc(Cl)ccc12 (stereo not given),3.03 µM,6.17 µM,0.64 equivalents,,
CC1SCN(CCCCNc2ccnc3cc(Cl)ccc23)C1=O (stereo not given),1.29 µM,5.73 µM,0.98 equivalents,,
O=C1CCSC(c2c(Cl)cccc2Cl)N1CCNc1ccnc2cc(Cl)ccc12 (stereo not given),3.27 µM,4.28 µM,0.45 equivalents,,
O=C1CCSC(c2ccc(Cl)cc2)N1CCCNc1ccnc2cc(Cl)ccc12 (stereo not given),0.014 µM,0.28 µM,0.62 equivalents,12 days,23.5%
O=C1CCSCN1CCCCNc1ccnc2cc(Cl)ccc12,1.81 µM,2.86 µM,0.89 equivalents,,
O=C1CSC(c2ccc(Cl)cc2)N1CCCNc1ccnc2cc(Cl)ccc12 (stereo not given),1.04 µM,1.16 µM,0.56 equivalents,,
O=C1CSCN1CCCNc1ccnc2cc(Cl)ccc12,1.65 µM,3.11 µM,0.96 equivalents,,
CCN(CC)CCCC(C)Nc1ccnc2cc(Cl)ccc12 (stereo not given) [CHLOROQUINE],,0.39 µM,,20 days,99.99%

# The remaining compounds from weak to strong by IC50 [1], led by results:
IC50 [1],MIC [1],IC50 [2],Structure (SMILES),MST [3],Activity [4]
6.15 µM,10.4 µM,0.88 equivalents,O=C1CCSC(c2c(Cl)cccc2Cl)N1CCCNc1ccnc2cc(Cl)ccc12 (stereo not given),,
2.92 µM,6.21 µM,0.99 equivalents,O=C1CCSCN1CCNc1ccnc2cc(Cl)ccc12,,
2.65 µM,5.96 µM,0.91 equivalents,O=C1CSCN1CCCCNc1ccnc2cc(Cl)ccc12,,
2.33 µM,5.65 µM,1.02 equivalents,CC1SCN(CCCNc2ccnc3cc(Cl)ccc23)C1=O (stereo not given),,
2.19 µM,9.45 µM,0.65 equivalents,O=C1c2ccccc2SC(c2c(Cl)cccc2Cl)N1CCCNc1ccnc2cc(Cl)ccc12 (stereo not given),,
2.14 µM,3.25 µM,0.98 equivalents,O=C1CSCN1CCNc1ccnc2cc(Cl)ccc12,,
1.98 µM,4.08 µM,0.85 equivalents,O=C1CSC(c2ccc(Cl)cc2)N1CCCCNc1ccnc2cc(Cl)ccc12 (stereo not given),,
1.51 µM,2.51 µM,0.89 equivalents,O=C1c2ccccc2SCN1CCCCNc1ccnc2cc(Cl)ccc12,,
1.03 µM,2.02 µM,0.46 equivalents,O=C1c2ccccc2SC(c2ccc(Cl)cc2)N1CCCNc1ccnc2cc(Cl)ccc12 (stereo not given),,
0.98 µM,1.2 µM,0.75 equivalents,O=C1CSC(c2ccc(Cl)cc2)N1CCNc1ccnc2cc(Cl)ccc12 (stereo not given),,
